Screening data from PubChem.
Most compounds without a hit are left out; they make up all but 10% or so of the library.
Lmaj promast = Leishmania major promastigote growth inhibition, primary screen; Leishmania major promastigotes, resazurin fluorescence viability; inhibition, % at 10 µM; 200,000 tested, 9% active; AID 1063, 2008; in the data active = inhibition above about 50%;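 note: promastigotes grown with compound for 44 hours at 28 °C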
PMI act = activators of human PMI, primary screen, biochemical, fluorescence intensity, near-Km mannose 6-phosphate. AID 1214, 2008. Mannose-6-phosphate isomerase (Homo sapiens), P34949. activation factor at 20 µM. purified human PMI, coupled resazurin fluorescence, 20 min; hits give high values; 1 = vehicle control, 0 substrate-free wells. 190,000 tested, 0.005% active;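 active = activation factor of 2 or more at 20 µM, relative to plate controls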
Target sequence (P34949 whole entry, looked up): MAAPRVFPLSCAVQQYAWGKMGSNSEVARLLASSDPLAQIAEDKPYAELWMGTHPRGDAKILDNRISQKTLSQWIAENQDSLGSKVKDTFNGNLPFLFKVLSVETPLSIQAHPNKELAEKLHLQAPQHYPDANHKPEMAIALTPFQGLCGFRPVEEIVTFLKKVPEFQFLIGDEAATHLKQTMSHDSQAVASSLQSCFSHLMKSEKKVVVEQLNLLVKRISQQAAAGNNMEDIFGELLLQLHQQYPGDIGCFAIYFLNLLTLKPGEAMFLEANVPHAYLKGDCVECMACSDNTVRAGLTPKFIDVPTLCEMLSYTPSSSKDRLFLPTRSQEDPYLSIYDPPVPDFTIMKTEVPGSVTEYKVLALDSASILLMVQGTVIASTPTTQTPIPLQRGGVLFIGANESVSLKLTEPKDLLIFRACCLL
PMI act hi M6P = human PMI activators, high substrate, primary screen, biochemical, fluorescence intensity, near-saturating mannose 6-phosphate. 190,000 tested, 0.34% active. Mannose-6-phosphate isomerase (Homo sapiens), P34949. AID 1216, 2008. activation factor at 20 µM. coupled PMI enzyme assay, resazurin fluorescence, 20 min; hits give high values; 1 = untreated enzyme, 0 = substrate-free blank;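 active = activation factor of 2 or more at 20 µM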
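Technique: Diaphorase-driven resazurin-to-resorufin fluorescence, excitation 544, emission 590 nm | Assay system: Human PMI in coupled enzyme assay | Times: Enzyme reaction with compound 20 min at room temperature | Medium: HEPES-buffered pH 7.4 with magnesium and detergent | Reagent: Mannose-6-phosphate 1.0 mM (near-saturating) plus 0.22 mM NADP+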
Diaph act CS = compounds boosting diaphorase resazurin reduction – biochemical, uHTS, resorufin fluorescence, counter-screen for diaphorase-coupled primary assays, primary screen; Diaphorase/resazurin coupled assay, 16 min; hits give high values; 1 = vehicle wells, 0 = NADH-free wells; activation factor at 20 µM; 190,000 tested, 0.005% active; AID 1229, 2008;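 active = diaphorase activity raised at least twofold by the compound at 20 µM; inactive = activation factor below 2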
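Test system: Clostridium kluyveri diaphorase, purified enzyme; input: enzyme 0.07 U/mL final; buffer or medium: 50 mM HEPES pH 7.4 with 4.542 mM MgCl2, 0.005% Tween 20; also added: 0.114 mM NADH and 0.1 mM resazurin, final amounts; schedule: 16 min enzyme reaction, ambient temperature; technique: fluorescence of resorufin, 544 nm excitation, 590 nm emission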
WT yeast gro inh = growth inhibition of WT strain, primary screen, mitochondrial fusion inhibitor project, WT and mutant strains, chemical genetic; mitochondrial fusion phenotypic screen; inhibition, % at 10 µM; 190,000 tested, 2.1% active; AID 1362, 2008; in the data active = inhibition above about 58%; tested in S. cerevisiae
* hit, by the source's call; . = no result given.

SMILES	Lmaj promast	PMI act	PMI act hi M6P	Diaph act CS	WT yeast gro inh
COc1ccc(OC)c(S(=O)(=O)N2CCC(C(=O)Nc3cccc(C(F)(F)F)c3)CC2)c1	91*	0.8	0.9	0.8	21
S=C(Nc1ccccc1)N1N=C(c2cccs2)CC1c1cccs1 (stereo not drawn)	74*	0.8	1	0.9	11
O=C(COC(=O)c1ccc(O)cc1)NCCCc1ccccc1	0	1	1	1	6
O=c1c2c3c(sc2n(CCN2CCCC2)c(=O)n1Cc1ccco1)CCCCC3	87*	0.9	1	1.1	-3
C=C(C)C1CC=C(C)/C(=N\NC(=S)Nc2ccc(C)cc2)C1 (stereo not drawn)	14	0.9	0.9	0.3	61*
O=C1/C(=C/c2c[nH]c3ccccc23)CCC/C1=C\c1c[nH]c2ccccc12	84*	1.2	1.2	0.8	48
COC(=O)C(C(=O)OC)C(C)C(C(=O)OC)C(=O)OC	0	1	1	0.9	15
CN(C)/C=C/C(=O)c1ccc(C(F)(F)F)cc1F	1	0.9	1	0.8	15
N#Cc1cc2ccc(N3CCOCC3)cc2cc1C#N	99*	0.8	0.9	0.8	8
CC1CN(CCC(=O)Nc2ccc3c(c2)OCO3)CC(C)O1 (stereo not drawn)	-5	1	0.9	1	-6
COc1cccc(CNc2ccc(S(N)(=O)=O)cc2)c1OCc1ccccc1F	65*	0.9	0.9	0.7	1
Cc1ccc2c(c1)[nH]c1c(N3CCN(Cc4ccccc4)CC3)ncnc12	97*	1.1	1.1	1.1	52
Cn1c(=O)[nH]c(=O)c2c1nc(N1CCC(Cc3ccccc3)CC1)n2Cc1ccccc1	38	0.9	1	0.8	17
COc1cc(C(=O)NC(=S)NNC(=O)c2cnccn2)cc(OC)c1OC	100*	0.9	1.3	0.5	-1
CCOC(=O)c1nnc(-c2cccs2)nc1NC(C)C	-8	1	1	0.9	-4
O=C(CCn1nc(-c2ccc(Cl)cc2)c2ccccc2c1=O)Nc1cccnc1	62*	1.1	1.1	1	14
O=C(/C=C/c1cccs1)Nc1cccc(NC(=O)/C=C/c2cccs2)n1	55*	0.8	0.9	0.9	52
Cc1ccc(C(=O)CC(Nc2ccc(F)cc2)c2ccccc2)cc1 (stereo not drawn)	0	0.8	0.9	0.8	9
CS(=O)(=O)N(CC(=O)NCC1CCCO1)c1cccc([N+](=O)[O-])c1 (stereo not drawn)	5	1.1	1.1	0.9	18
COc1ccc(N2CCN(C(=O)CSc3ccccc3)CC2)cc1	-2	0.8	0.9	0.8	-1
COc1ccc(NC(=O)CC2C(=O)N(Cc3ccccc3)C(=S)N2CCN2CCOCC2)cc1 (stereo not drawn)	98*	1.1	1.1	0.9	9
Cc1cncn1CCc1nc2c3ccccc3nc(SCC(=O)Nc3cccc(Cl)c3)n2n1	100*	0.9	1.1	1.3	20
CCc1ccc(CNCc2ccc(OCC(O)CN(C)Cc3ccccc3)cc2)nc1 (stereo not drawn)	85*	0.9	1	1.4	-6
CC(=O)c1ccccc1OCC(O)CN1CCN(CCN2C(=O)c3cccc4cccc(c34)C2=O)CC1 (stereo not drawn)	99*	1	1	0.9	9
COc1ccc(/C=N/c2nc3ccccc3n2C)cc1OC	8	1	0.9	0.9	2
SMILES	Lmaj promast	PMI act	PMI act hi M6P	Diaph act CS	WT yeast gro inh
CC(C)(C)c1nnc(N/N=C/c2ccccc2O)n(N)c1=O	98*	1.1	1.3	1	7
CCOC(=O)C1CCN(Cc2cc(C(C)C)c(O)c(C(C)C)c2)CC1	58*	1	0.9	1	-2
COc1ccc(CN(C)C(c2ccccc2)c2nnnn2-c2ccccc2C)c(OC)c1C (stereo not drawn)	12	0.9	1	0.8	74*
S=C(Nc1ccccc1Cl)NC1CC2CCCC(C1)N2C1CC1 (stereo not drawn)	43	1	0.8	1	15
Cc1cccc(N2CCN(C(=O)C(Cc3ccccc3)n3cccc3)CC2)c1C (stereo not drawn)	8	0.8	0.8	0.8	69*
CCOC(=O)C1=C(C)N(c2ccc(C)c(C)c2)C(=O)/C1=C\c1ccco1	16	1	1	0.9	14
COc1cc(C2C(C#N)=C(N)Oc3c2ccc2ccccc32)ccc1OCC(=O)Nc1cccc(C)c1 (stereo not drawn)	76*	0.7	0.5	0.8	12
CC(C)=CC(=O)Nc1nc2ccc([N+](=O)[O-])cc2s1	22	1	0.9	0.9	11
Cc1nn(C(=O)c2nn(C)cc2[N+](=O)[O-])c(C)c1Cl	-7	1.1	1.1	0.8	10
O=C(C1CCCN(S(=O)(=O)c2cccc3nonc23)C1)N1CCN(c2cccc(Cl)c2)CC1 (stereo not drawn)	93*	0.9	0.9	0.8	18
O=C(N/N=C/c1ccncc1)c1cccc(NC(=O)c2ccc(Cl)cc2)c1	-11	1.6	2.4*	1.4	-11
CCNC(=O)n1nccc1C(C)Oc1ccc(Cl)cc1 (stereo not drawn)	-1	1	1	0.9	7
CCN1CCN(CC(O)COC(c2ccccc2)c2ccccc2)CC1 (stereo not drawn)	0	1	1	1	-15
O=C(NCc1cccs1)C(=O)NCC1OCCCN1S(=O)(=O)c1ccccc1 (stereo not drawn)	50	1	1	0.9	-9
C=CCN(CC=C)CCOc1ccccc1F	31	1.1	1.1	1	-10
COCc1[nH][nH]c(=O)c1/C=N/N1CCOCC1	0	1	1	0.9	-9
Cc1ccccc1C(=O)c1cccn1CC(=O)NC(C)c1ccc2c(c1)OCCO2 (stereo not drawn)	22	1	1	1	-5
Cc1ccc(S(=O)(=O)NCC23C=CC(O2)C2C(=O)N(c4ccccc4)C(=O)C23)cc1 (stereo not drawn)	3	1.4	1.6	0.9	-7
CCC(C)/C(C)=N/NC(=O)CSc1nc2ccccc2[nH]1 (stereo not drawn)	6	0.9	0.9	0.9	-19
O=C(C1=C[C@@H](C2CCCCC2)C[C@@H](OCc2ccc(CO)cc2)O1)N1CCN(Cc2ccccc2)CC1	40	0.8	0.8	0.7	64*
Cc1ccc(CNC(=O)CCc2ccc(S(=O)(=O)NC3CCCCC3)cc2)cc1	73*	1	1.2	0.9	-1
COc1ccc(-n2c(COc3ccc(C)cc3)nnc2SCc2ccc(C#N)cc2)cc1	68*	0.9	0.9	0.7	21
